system: Rattus norvegicus; test: Antiinflammatory activity in albino rat assessed as inhibition of LPS-induced TSG-14 production at 30 mg/kg, po administered 30 mins before LPS challenge measured after 4 to 6 hrs by ELISA relative to control; assay type: functional
Method in brief: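 Male albino rats (~200 g), three per group, dosed orally with compound suspended in 0.5% carboxymethylcellulose. LPS (Escherichia coli B055/B5, 0.1 mg/kg ip) was given 30 min after dosing. Sera were collected 4-6 h after LPS and assayed in duplicate by sandwich ELISA for rat PTX3/TSG-14 (detection limit <0.02 ng/mL). Percent inhibition was taken against an untreated LPS control, as mean ± S.E.M. (n = 3).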

| SMILES | inhibition in vivo at 30 mg/kg |
| --- | --- |
| N=c1c2cc(-c3ccc(Cl)cc3)n(-c3ccccc3)c2[nH]c(=S)n1N | 0% |
| CCC(C)Sc1nc2c(cc(-c3ccc(C)cc3)n2-c2ccccc2)c(=N)s1 (stereo not given) | 2% |
| CCC(C)Sc1nc2c(cc(-c3ccccc3)n2-c2ccccc2)c(=N)s1 (stereo not given) | 50% |
| Cc1ccc(-c2cc3c(=N)n(N)c(=S)[nH]c3n2-c2ccccc2)cc1 | 0% |
| CCn1c(=S)[nH]c2c(cc(-c3ccc(C)cc3)n2-c2ccccc2)c1=N | 60% |
| CCC(C)Sc1nc2c(cc(-c3ccc(Br)cc3)n2-c2ccccc2)c(=N)s1 (stereo not given) | 70% |
| CCSc1nc2c(cc(-c3ccc(C)cc3)n2-c2ccccc2)c(=N)s1 | 0% |
| CCSc1nc2c(cc(-c3ccccc3)n2-c2ccccc2)c(=N)s1 | 0% |
| N=c1sc(=S)[nH]c2c1cc(-c1ccc(Cl)cc1)n2-c1ccccc1 | 2% |
| CCSc1nc2c(cc(-c3ccc(Br)cc3)n2-c2ccccc2)c(=N)s1 | 1% |
| CCC(C)Sc1nc2c(cc(-c3ccc(Cl)cc3)n2-c2ccccc2)c(=N)s1 (stereo not given) | 2% |
| N=c1c2cc(-c3ccccc3)n(-c3ccccc3)c2[nH]c(=S)n1N | 23% |
| CCSc1nc2c(cc(-c3ccc(Cl)cc3)n2-c2ccccc2)c(=N)s1 | 1% |
| CCn1c(=S)[nH]c2c(cc(-c3ccc(Cl)cc3)n2-c2ccccc2)c1=N | 61% |
| CCn1c(=S)[nH]c2c(cc(-c3ccc(Br)cc3)n2-c2ccccc2)c1=N | 80% |
| N=c1sc(=S)[nH]c2c1cc(-c1ccccc1)n2-c1ccccc1 | 0% |
| N=c1c2cc(-c3ccc(Br)cc3)n(-c3ccccc3)c2[nH]c(=S)n1N | 33% |
| Cc1ccc(-c2cc3c(=N)sc(=S)[nH]c3n2-c2ccccc2)cc1 | 0% |
| CCn1c(=S)[nH]c2c(cc(-c3ccccc3)n2-c2ccccc2)c1=N | 65% |
| N=c1sc(=S)[nH]c2c1cc(-c1ccc(Br)cc1)n2-c1ccccc1 | 44% |
